From ChEMBL document CHEMBL3797186, “Single Residue Substitutions That Confer Voltage-Gated Sodium Ion Channel Subtype Selectivity in the NaV1.7 Inhibitory Peptide GpTx-1” (J Med Chem, 2016)
Positions of bridges follow the written chain, without caps; N, C: chain ends. Non-standard residues stand in square brackets, D forms with d. Residues, ends and D or L forms follow the SMILES beside them. 1Nal = N[C@@H](Cc1cccc2ccccc12)C(=O)O

Assays:
Format in all cases: cell-based
[1] = molecular target: T1, Sodium channel protein type 9 subunit alpha (Homo sapiens, UniProt Q15858); test: Inhibition of human Nav1.7 expressed in HEK293 cells by whole cell patch clamp electrophysiology method
T1 sequence (Q15858 whole entry): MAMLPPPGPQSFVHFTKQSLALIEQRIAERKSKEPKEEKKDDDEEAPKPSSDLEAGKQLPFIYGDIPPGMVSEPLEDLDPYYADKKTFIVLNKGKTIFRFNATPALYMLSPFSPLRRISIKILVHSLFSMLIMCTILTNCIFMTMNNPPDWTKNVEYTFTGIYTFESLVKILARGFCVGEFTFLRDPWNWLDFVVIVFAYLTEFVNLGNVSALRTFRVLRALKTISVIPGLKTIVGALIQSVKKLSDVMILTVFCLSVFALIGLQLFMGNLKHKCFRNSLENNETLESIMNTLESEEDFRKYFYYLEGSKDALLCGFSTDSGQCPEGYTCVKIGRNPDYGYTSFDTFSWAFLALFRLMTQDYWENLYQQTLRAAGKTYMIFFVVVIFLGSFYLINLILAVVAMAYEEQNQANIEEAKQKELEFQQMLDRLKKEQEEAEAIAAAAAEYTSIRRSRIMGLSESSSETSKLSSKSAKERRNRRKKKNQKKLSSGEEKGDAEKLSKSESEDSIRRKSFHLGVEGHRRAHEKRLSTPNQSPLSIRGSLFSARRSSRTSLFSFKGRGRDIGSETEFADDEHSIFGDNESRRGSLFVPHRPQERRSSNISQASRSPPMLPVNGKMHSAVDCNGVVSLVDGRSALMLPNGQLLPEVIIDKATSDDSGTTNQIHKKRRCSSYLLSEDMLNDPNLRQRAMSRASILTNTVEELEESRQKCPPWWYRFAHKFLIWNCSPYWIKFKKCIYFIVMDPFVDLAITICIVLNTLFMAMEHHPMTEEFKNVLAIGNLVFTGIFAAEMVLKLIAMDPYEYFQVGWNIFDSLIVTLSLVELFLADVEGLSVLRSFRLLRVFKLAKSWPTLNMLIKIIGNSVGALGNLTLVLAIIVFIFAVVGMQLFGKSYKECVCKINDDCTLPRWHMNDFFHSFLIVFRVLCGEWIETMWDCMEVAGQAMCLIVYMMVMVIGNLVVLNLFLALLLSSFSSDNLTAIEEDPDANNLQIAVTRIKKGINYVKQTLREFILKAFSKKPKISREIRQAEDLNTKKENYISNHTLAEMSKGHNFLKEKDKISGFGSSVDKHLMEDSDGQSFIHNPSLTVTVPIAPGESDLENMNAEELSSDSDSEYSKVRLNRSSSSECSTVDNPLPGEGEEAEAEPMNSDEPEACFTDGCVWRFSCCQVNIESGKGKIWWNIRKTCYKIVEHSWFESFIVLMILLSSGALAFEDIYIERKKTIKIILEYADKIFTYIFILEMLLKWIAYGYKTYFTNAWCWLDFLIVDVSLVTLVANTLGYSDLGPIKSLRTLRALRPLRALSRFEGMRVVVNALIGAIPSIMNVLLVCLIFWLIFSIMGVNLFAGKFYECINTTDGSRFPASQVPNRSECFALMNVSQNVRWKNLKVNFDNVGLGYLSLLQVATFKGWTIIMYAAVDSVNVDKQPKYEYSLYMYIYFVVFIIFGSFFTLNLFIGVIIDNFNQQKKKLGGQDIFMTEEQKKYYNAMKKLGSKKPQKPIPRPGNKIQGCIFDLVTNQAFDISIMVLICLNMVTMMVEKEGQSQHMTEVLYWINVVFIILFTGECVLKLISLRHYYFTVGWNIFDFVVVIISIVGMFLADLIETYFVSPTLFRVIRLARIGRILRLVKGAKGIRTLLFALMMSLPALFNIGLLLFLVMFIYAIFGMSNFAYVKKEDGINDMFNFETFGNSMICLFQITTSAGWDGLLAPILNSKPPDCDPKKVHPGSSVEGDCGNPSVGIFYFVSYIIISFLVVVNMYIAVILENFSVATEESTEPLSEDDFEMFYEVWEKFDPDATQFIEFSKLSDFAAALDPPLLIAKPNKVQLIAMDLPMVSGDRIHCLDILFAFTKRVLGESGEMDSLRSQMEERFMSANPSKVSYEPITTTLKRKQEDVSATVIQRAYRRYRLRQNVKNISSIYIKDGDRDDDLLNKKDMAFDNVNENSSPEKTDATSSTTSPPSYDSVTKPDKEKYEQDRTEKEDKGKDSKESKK

[2] = molecular target: T2, Sodium channel protein type 5 subunit alpha (Homo sapiens, UniProt Q14524); test: Inhibition of human Nav1.5 expressed in HEK293 cells by whole cell patch clamp electrophysiology method
T2 sequence (Q14524 whole entry): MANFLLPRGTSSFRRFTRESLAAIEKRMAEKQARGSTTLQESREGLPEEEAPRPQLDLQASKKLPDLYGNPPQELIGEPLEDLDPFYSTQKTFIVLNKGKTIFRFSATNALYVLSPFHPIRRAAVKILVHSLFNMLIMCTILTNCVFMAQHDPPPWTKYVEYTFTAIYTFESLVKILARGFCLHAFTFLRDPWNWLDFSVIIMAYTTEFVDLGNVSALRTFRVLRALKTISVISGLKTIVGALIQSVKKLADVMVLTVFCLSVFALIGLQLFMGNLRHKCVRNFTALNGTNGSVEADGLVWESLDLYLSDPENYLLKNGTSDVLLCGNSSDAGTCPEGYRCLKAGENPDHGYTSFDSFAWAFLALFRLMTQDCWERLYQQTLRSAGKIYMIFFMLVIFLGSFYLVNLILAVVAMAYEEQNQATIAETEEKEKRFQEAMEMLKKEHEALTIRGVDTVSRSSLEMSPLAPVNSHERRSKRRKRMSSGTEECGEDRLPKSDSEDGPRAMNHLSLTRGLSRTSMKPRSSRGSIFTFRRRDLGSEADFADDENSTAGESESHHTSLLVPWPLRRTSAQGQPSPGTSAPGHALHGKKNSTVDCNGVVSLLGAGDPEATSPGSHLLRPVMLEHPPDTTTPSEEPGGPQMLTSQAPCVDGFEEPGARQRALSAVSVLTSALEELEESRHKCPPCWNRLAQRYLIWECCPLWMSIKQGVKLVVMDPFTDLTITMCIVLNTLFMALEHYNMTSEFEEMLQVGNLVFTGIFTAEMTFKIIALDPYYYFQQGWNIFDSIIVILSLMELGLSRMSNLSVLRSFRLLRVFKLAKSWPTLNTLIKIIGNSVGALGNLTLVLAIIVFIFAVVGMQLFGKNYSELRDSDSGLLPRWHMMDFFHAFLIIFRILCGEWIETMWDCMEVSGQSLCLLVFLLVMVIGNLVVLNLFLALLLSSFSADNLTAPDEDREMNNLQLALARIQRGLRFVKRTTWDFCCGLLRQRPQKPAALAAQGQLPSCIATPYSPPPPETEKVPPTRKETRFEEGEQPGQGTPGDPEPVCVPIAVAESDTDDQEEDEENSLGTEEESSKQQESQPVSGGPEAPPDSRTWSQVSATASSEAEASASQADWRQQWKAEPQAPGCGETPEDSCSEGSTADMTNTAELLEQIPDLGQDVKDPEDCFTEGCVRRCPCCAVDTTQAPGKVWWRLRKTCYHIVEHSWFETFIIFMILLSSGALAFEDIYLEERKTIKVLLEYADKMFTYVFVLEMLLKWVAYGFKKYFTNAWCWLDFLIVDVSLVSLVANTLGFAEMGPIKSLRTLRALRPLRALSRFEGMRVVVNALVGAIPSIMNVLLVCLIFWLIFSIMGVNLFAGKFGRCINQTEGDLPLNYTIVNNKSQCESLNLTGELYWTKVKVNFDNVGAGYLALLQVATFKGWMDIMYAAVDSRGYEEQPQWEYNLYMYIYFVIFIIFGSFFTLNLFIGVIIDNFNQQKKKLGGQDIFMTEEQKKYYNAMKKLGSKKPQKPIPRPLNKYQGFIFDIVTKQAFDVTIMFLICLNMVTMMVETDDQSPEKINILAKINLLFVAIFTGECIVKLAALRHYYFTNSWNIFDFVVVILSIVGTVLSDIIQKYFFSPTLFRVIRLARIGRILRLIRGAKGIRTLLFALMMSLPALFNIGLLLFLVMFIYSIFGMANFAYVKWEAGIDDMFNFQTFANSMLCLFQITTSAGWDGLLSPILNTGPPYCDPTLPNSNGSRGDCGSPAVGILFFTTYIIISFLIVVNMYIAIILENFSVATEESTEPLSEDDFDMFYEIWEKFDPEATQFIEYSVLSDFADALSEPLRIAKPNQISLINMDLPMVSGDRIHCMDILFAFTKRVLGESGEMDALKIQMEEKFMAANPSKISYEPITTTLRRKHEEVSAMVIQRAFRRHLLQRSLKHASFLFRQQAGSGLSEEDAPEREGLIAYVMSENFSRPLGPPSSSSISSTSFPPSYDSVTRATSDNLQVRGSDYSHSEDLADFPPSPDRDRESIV
Summary of the method: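 Stable HEK293 line expressing human NaV1.5, recorded on the PatchXpress 7000A. Percent inhibition versus concentration was pooled from at least 10 cells, with two to three points per concentration. The pooled set was fitted with a four-parameter Hill equation to give a single IC50 curve.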

[3] = molecular target: T1, Sodium channel protein type 9 subunit alpha; test: Inhibition of human Nav1.7 expressed in HEK293 cells assessed as inward peak current by ion-works quattro patch clamp electrophysiology method
[4] = molecular target: T2, Sodium channel protein type 5 subunit alpha; test: Inhibition of human Nav1.5 expressed in HEK293 cells assessed as inward peak current by ion-works quattro patch clamp electrophysiology method
Summary of the method: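 Stable HEK293 line expressing human NaV1.5, recorded by population patch clamp on the IonWorks Quattro.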

Structure (SMILES)	IC50 [1]	IC50 [2]	IC50 [3]	IC50 [4]
CC[C@H](C)[C@@H]1NC(=O)[C@@H]2CSSC[C@@H]3NC(=O)[C@H](C(C)C)NC(=O)[C@H](CC(C)C)NC(=O)[C@H](CC(N)=O)NC(=O)[C@@H]4CCCN4C(=O)[C@H](CCCNC(=N)N)NC(=O)[C@H](CSSC[C@H](NC(=O)[C@@H](N)CC(=O)O)C(=O)N[C@@H](CC(C)C)C(=O)NCC(=O)N[C@@H](Cc4ccccc4)C(=O)N[C@@H](CCSC)C(=O)N[C@@H](CCCNC(=N)N)C(=O)N[C@@H](CCCCN)C(=O)N2)NC(=O)[C@H](CSSC[C@@H](C(=O)N[C@@H](CCCCN)C(=O)N[C@@H](Cc2ccc(O)cc2)C(=O)N[C@H](C(=O)N[C@@H](Cc2ccccc2)C(N)=O)C(C)C)NC(=O)[C@H](Cc2c[nH]c4ccccc24)NC(=O)[C@H](CC(=O)O)NC(=O)[C@H](Cc2cnc[nH]2)NC(=O)[C@H]([C@@H](C)O)NC(=O)[C@H](CCCNC(=N)N)NC(=O)[C@H](CO)NC3=O)NC(=O)[C@H](CCCCN)NC(=O)[C@H](CC(=O)O)NC(=O)[C@H](CC(N)=O)NC(=O)[C@H](CC(=O)O)NC(=O)[C@@H]2CCCN2C1=O (H-DCLGFMRKCIPDNDKCCRPNLVCSRTHDWCKYVF-NH2; disulfide 2-17, 9-23, 16-30)	16 nM	> 10000 nM		
CC[C@H](C)[C@@H]1NC(=O)[C@@H]2CSSC[C@@H]3NC(=O)[C@H](C(C)C)NC(=O)[C@H](CC(C)C)NC(=O)[C@H](CC(N)=O)NC(=O)[C@@H]4CCCN4C(=O)[C@H](CCCNC(=N)N)NC(=O)[C@H](CSSC[C@H](NC(=O)[C@@H](N)CC(=O)O)C(=O)N[C@@H](CC(C)C)C(=O)N[C@@H](CCCNC(=N)N)C(=O)N[C@@H](Cc4ccccc4)C(=O)N[C@@H](CCSC)C(=O)N[C@@H](CCCNC(=N)N)C(=O)N[C@@H](CCCCN)C(=O)N2)NC(=O)[C@H](CSSC[C@@H](C(=O)N[C@@H](CCCCN)C(=O)N[C@@H](Cc2ccc(O)cc2)C(=O)N[C@H](C(=O)N[C@@H](Cc2ccccc2)C(N)=O)C(C)C)NC(=O)[C@H](Cc2c[nH]c4ccccc24)NC(=O)[C@H](CCCCN)NC(=O)[C@H](Cc2cnc[nH]2)NC(=O)[C@H]([C@@H](C)O)NC(=O)[C@H](CCCNC(=N)N)NC(=O)[C@H](CO)NC3=O)NC(=O)[C@H](CCCCN)NC(=O)[C@H](CC(=O)O)NC(=O)[C@H](CC(N)=O)NC(=O)[C@H](CC(=O)O)NC(=O)[C@@H]2CCCN2C1=O (H-DCLRFMRKCIPDNDKCCRPNLVCSRTHKWCKYVF-NH2; disulfide 2-17, 9-23, 16-30)		4500 nM	230 nM	> 5000 nM
CC[C@H](C)[C@@H]1NC(=O)[C@@H]2CSSC[C@@H]3NC(=O)[C@H](C(C)C)NC(=O)[C@H](CC(C)C)NC(=O)[C@H](CC(N)=O)NC(=O)[C@@H]4CCCN4C(=O)[C@H](CCCNC(=N)N)NC(=O)[C@H](CSSC[C@H](N)C(=O)N[C@@H](CC(C)C)C(=O)NCC(=O)N[C@@H](Cc4ccccc4)C(=O)N[C@@H](CCSC)C(=O)N[C@@H](CCCNC(=N)N)C(=O)N[C@@H](CCCCN)C(=O)N2)NC(=O)[C@H](CSSC[C@@H](C(=O)N[C@@H](CCCCN)C(=O)N[C@@H](Cc2ccc(O)cc2)C(=O)N[C@H](C(=O)N[C@@H](Cc2ccccc2)C(N)=O)C(C)C)NC(=O)[C@H](Cc2c[nH]c4ccccc24)NC(=O)[C@H](CCCCN)NC(=O)[C@H](Cc2cnc[nH]2)NC(=O)[C@H]([C@@H](C)O)NC(=O)[C@H](CCCNC(=N)N)NC(=O)[C@H](CO)NC3=O)NC(=O)[C@H](CCCCN)NC(=O)[C@H](CC(=O)O)NC(=O)[C@H](CC(N)=O)NC(=O)[C@H](CC(=O)O)NC(=O)[C@@H]2CCCN2C1=O (H-CLGFMRKCIPDNDKCCRPNLVCSRTHKWCKYVF-NH2; disulfide 1-16, 8-22, 15-29)	8 nM			> 5000 nM
CC[C@H](C)[C@@H]1NC(=O)[C@@H]2CSSC[C@@H]3NC(=O)[C@H](C(C)C)NC(=O)[C@H](CC(C)C)NC(=O)[C@H](CC(N)=O)NC(=O)[C@@H]4CCCN4C(=O)[C@H](CCCNC(=N)N)NC(=O)[C@H](CSSC[C@H](NC(=O)[C@@H](N)CC(=O)O)C(=O)N[C@@H](CC(C)C)C(=O)NCC(=O)N[C@@H](Cc4ccccc4)C(=O)N[C@@H](CCSC)C(=O)N[C@@H](CCCNC(=N)N)C(=O)N[C@@H](CCCCN)C(=O)N2)NC(=O)[C@H](CSSC[C@@H](C(=O)N[C@@H](CCCCN)C(=O)N[C@@H](Cc2c[nH]c4ccccc24)C(=O)N[C@H](C(=O)N[C@@H](Cc2ccccc2)C(N)=O)C(C)C)NC(=O)[C@H](Cc2c[nH]c4ccccc24)NC(=O)[C@H](CCCCN)NC(=O)[C@H](Cc2c[nH]cn2)NC(=O)[C@H]([C@@H](C)O)NC(=O)[C@H](CCCNC(=N)N)NC(=O)[C@H](CO)NC3=O)NC(=O)[C@H](CCCCN)NC(=O)[C@H](CC(=O)O)NC(=O)[C@H](CC(N)=O)NC(=O)[C@H](CC(=O)O)NC(=O)[C@@H]2CCCN2C1=O (H-DCLGFMRKCIPDNDKCCRPNLVCSRTHKWCKWVF-NH2; disulfide 2-17, 9-23, 16-30)	12 nM			> 5000 nM
CC[C@H](C)[C@@H]1NC(=O)[C@@H]2CSSC[C@@H]3NC(=O)[C@H](C(C)C)NC(=O)[C@H](CC(C)C)NC(=O)[C@H](CC(N)=O)NC(=O)[C@@H]4CCCN4C(=O)[C@H](CCCNC(=N)N)NC(=O)[C@H](CSSC[C@H](NC(=O)[C@@H](N)CC(=O)O)C(=O)N[C@@H](CC(C)C)C(=O)NCC(=O)N[C@@H](Cc4ccccc4)C(=O)N[C@@H](CCSC)C(=O)N[C@@H](CCCNC(=N)N)C(=O)N[C@@H](CCCCN)C(=O)N2)NC(=O)[C@H](CSSC[C@@H](C(=O)N[C@@H](CCCCN)C(=O)N[C@@H](Cc2ccc(O)cc2)C(=O)N[C@H](C(=O)N[C@@H](Cc2ccccc2)C(N)=O)C(C)C)NC(=O)[C@H](Cc2c[nH]c4ccccc24)NC(=O)[C@H](CCCCN)NC(=O)[C@H](Cc2c[nH]cn2)NC(=O)[C@H]([C@@H](C)O)NC(=O)[C@H](CCCNC(=N)N)NC(=O)[C@H](CO)NC3=O)NC(=O)[C@H](CCCCN)NC(=O)[C@H](CC(=O)O)NC(=O)[C@H](Cc2cccc3ccccc23)NC(=O)[C@H](CC(=O)O)NC(=O)[C@@H]2CCCN2C1=O (H-DCLGFMRKCIPD[1Nal]DKCCRPNLVCSRTHKWCKYVF-NH2; disulfide 2-17, 9-23, 16-30)		7800 nM	130 nM	> 5000 nM
CSCC[C@@H]1NC(=O)[C@H](Cc2ccccc2)NC(=O)CNC(=O)[C@H](CC(C)C)NC(=O)[C@@H](NC(=O)[C@@H](N)CC(=O)O)CSSC[C@@H]2NC(=O)[C@@H]3CSSC[C@@H](C(=O)N[C@@H](CCCCN)C(=O)N[C@@H](Cc4ccc(O)cc4)C(=O)N[C@H](C(=O)N[C@@H](Cc4ccccc4)C(N)=O)C(C)C)NC(=O)[C@H](Cc4c[nH]c5ccccc45)NC(=O)[C@H](CCCCN)NC(=O)[C@H](Cc4c[nH]cn4)NC(=O)[C@H]([C@@H](C)O)NC(=O)[C@H](CCCNC(=N)N)NC(=O)[C@H](CO)NC(=O)[C@H](CSSC[C@H](NC(=O)[C@H](CCCCN)NC(=O)[C@H](CCCNC(=N)N)NC1=O)C(=O)N[C@@H](Cc1cccc4ccccc14)C(=O)N1CCC[C@H]1C(=O)N[C@@H](CC(=O)O)C(=O)N[C@@H](CC(N)=O)C(=O)N[C@@H](CC(=O)O)C(=O)N[C@@H](CCCCN)C(=O)N3)NC(=O)[C@H](C(C)C)NC(=O)[C@H](CC(C)C)NC(=O)[C@H](CC(N)=O)NC(=O)[C@@H]1CCCN1C(=O)[C@H](CCCNC(=N)N)NC2=O	6 nM		160 nM	> 5000 nM
CC[C@H](C)[C@@H]1NC(=O)[C@@H]2CSSC[C@@H]3NC(=O)[C@H](C(C)C)NC(=O)[C@H](CC(C)C)NC(=O)[C@H](CC(N)=O)NC(=O)[C@@H]4CCCN4C(=O)[C@H](CCCNC(=N)N)NC(=O)[C@H](CSSC[C@H](NC(=O)[C@@H](N)CC(=O)O)C(=O)N[C@@H](CC(C)C)C(=O)N[C@@H](C)C(=O)N[C@@H](Cc4ccccc4)C(=O)N[C@@H](CCSC)C(=O)N[C@@H](CCCNC(=N)N)C(=O)N[C@@H](CCCCN)C(=O)N2)NC(=O)[C@H](CSSC[C@@H](C(=O)N[C@@H](CCCCN)C(=O)N[C@@H](Cc2ccc(O)cc2)C(=O)N[C@H](C(=O)N[C@@H](Cc2ccccc2)C(N)=O)C(C)C)NC(=O)[C@H](Cc2c[nH]c4ccccc24)NC(=O)[C@H](CCCCN)NC(=O)[C@H](Cc2cnc[nH]2)NC(=O)[C@H]([C@@H](C)O)NC(=O)[C@H](CCCNC(=N)N)NC(=O)[C@H](CO)NC3=O)NC(=O)[C@H](CCCCN)NC(=O)[C@H](CC(=O)O)NC(=O)[C@H](CC(N)=O)NC(=O)[C@H](CC(=O)O)NC(=O)[C@@H]2CCCN2C1=O (H-DCLAFMRKCIPDNDKCCRPNLVCSRTHKWCKYVF-NH2; disulfide 2-17, 9-23, 16-30)	27 nM	> 10000 nM		
CC[C@H](C)[C@@H]1NC(=O)[C@@H]2CSSC[C@@H]3NC(=O)[C@H](C(C)C)NC(=O)[C@H](CC(C)C)NC(=O)[C@H](CC(N)=O)NC(=O)[C@@H]4CCCN4C(=O)[C@H](CCCNC(=N)N)NC(=O)[C@H](CSSC[C@H](NC(=O)[C@@H](N)CC(=O)O)C(=O)N[C@@H](CC(C)C)C(=O)N[C@@H](CCCCN)C(=O)N[C@@H](Cc4ccccc4)C(=O)N[C@@H](CCSC)C(=O)N[C@@H](CCCNC(=N)N)C(=O)N[C@@H](CCCCN)C(=O)N2)NC(=O)[C@H](CSSC[C@@H](C(=O)N[C@@H](CCCCN)C(=O)N[C@@H](Cc2ccc(O)cc2)C(=O)N[C@H](C(=O)N[C@@H](Cc2ccccc2)C(N)=O)C(C)C)NC(=O)[C@H](Cc2c[nH]c4ccccc24)NC(=O)[C@H](CCCCN)NC(=O)[C@H](Cc2cnc[nH]2)NC(=O)[C@H]([C@@H](C)O)NC(=O)[C@H](CCCNC(=N)N)NC(=O)[C@H](CO)NC3=O)NC(=O)[C@H](CCCCN)NC(=O)[C@H](CC(=O)O)NC(=O)[C@H](CC(N)=O)NC(=O)[C@H](CC(=O)O)NC(=O)[C@@H]2CCCN2C1=O (H-DCLKFMRKCIPDNDKCCRPNLVCSRTHKWCKYVF-NH2; disulfide 2-17, 9-23, 16-30)		10100 nM	210 nM	> 5000 nM
